Rows were chosen to be rich in hits. Some 5.5% of all compounds tested hit in one or more screens of this group.
STAT3 inh: STAT3 signaling inhibition. U3A cells, IL-6 STAT3-luciferase reporter, luminescence; host cell line lacks STAT1. inhibition, % at 5.5 µM. 0.89% of 190,000 active. AID 862;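 active = inhibition above the mean inhibition across all screened compounds plus 3 SD, cut at about 44% in these data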
STAT1 blocker: STAT1 signaling inhibition | NIH 3T3 STAT1-luciferase reporter, IFN-gamma, luminescence | 0.35% of 200,000 active | inhibition, % at 5.5 µM | AID 920;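 active = inhibition above a set limit, the mean inhibition across all tested compounds plus 3 SD, cut at about 34% in these data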
STAT3 act: increases IL-6 driven STAT3 reporter signal; U3A cells, IL-6 STAT3-luciferase reporter, luminescence; 100% = signal with IL-6 EC80 alone; activation (% of control), % at 5.6 µM; 0.91% of 190,000 active; AID 871;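 active = activation above the screen-wide mean of compound activation plus 3 SD, cut at about 130% in these data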
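Test system: Human STAT1-deficient U3A cells with stable STAT3-luciferase reporter | Also added: Interleukin-6, 33 ng/mL | Timing: Compound pre-incubation 1 h before IL-6, then 6 h stimulation at 37 °C | Technique: Luciferase reporter luminescence | Read-out: Percent of IL-6-only median luminescence | Benchmarks: IL-6-only wells as 100% reference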
Cl transport mod: modulators of human KCC2 chloride dependent transport; Q9H2X9; KCC2 cells, thallium flux FluoZin-2 fluorescence; B-score of Tl+ flux slope (higher = more flux/activation; lower = inhibition) at 10 µM; 2.2% of 190,000 active;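 active = thallium flux slope and its plate-corrected score both differing from the plate sample mean at a set confidence after two filtering rounds, in either direction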;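 note: slope of fluorescence scaled to starting intensity during 10 to 20 s after thallium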
Target sequence (Q9H2X9 whole entry, looked up): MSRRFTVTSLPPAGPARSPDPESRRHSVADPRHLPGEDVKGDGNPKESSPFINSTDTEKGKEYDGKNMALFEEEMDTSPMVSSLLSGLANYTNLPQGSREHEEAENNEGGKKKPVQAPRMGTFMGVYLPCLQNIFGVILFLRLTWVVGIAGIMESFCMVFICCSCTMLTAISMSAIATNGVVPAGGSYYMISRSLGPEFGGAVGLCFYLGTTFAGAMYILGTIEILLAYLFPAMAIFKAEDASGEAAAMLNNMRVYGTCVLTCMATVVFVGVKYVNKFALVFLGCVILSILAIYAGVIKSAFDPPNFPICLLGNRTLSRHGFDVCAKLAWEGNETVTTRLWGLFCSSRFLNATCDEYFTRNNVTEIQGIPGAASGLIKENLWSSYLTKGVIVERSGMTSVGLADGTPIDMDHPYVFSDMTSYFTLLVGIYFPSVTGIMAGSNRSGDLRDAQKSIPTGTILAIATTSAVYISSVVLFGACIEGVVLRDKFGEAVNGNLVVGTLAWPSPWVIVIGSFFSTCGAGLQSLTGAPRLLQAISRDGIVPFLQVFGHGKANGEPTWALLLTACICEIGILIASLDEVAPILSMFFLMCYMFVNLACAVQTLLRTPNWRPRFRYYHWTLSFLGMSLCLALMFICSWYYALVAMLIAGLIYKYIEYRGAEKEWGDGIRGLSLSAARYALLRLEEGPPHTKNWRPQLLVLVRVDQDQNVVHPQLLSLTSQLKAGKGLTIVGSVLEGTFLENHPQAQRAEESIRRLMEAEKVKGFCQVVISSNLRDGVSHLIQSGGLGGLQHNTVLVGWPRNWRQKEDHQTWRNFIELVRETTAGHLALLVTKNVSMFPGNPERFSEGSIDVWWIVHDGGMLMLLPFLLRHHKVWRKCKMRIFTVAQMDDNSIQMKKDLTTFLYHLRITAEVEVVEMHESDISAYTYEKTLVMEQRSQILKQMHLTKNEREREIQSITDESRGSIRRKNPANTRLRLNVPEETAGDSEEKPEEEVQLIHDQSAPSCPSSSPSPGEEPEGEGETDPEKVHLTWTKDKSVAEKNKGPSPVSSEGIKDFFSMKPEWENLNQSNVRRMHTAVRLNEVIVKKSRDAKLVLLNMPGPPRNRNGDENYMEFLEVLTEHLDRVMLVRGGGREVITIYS
HSV augment: HSV replication enhancement; HSV replication augmentation in cells, fold increase; maximum fold increase; 0.005% of 220,000 active; AID 1956; in the data active = maximum fold increase above about 1.5; inconclusive = no clear call, values can overlap the other calls; tested in PC3 cells
STAT1 activator: STAT1 signaling activation; NIH 3T3 STAT1-luciferase reporter, IFN-gamma, luminescence; 100% = IFN-gamma alone, no compound; 2.6% of 200,000 active; activation (% of control), % at 5.5 µM;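 active = activation above the screen-wide mean activation plus 3 SD, cut at about 130% in these data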
Each line names hits and unclear results; the compound was inactive in the other large screens.

CCC(=O)Oc1ccc(C(=O)Nc2ccc([N+](=O)[O-])cc2)cc1	STAT1 activator 134
C(=C\c1ccccc1)/C=N/N1CCN(c2ccccn2)CC1	STAT1 activator 132 (no result: Cl transport mod)
COc1cc(C(=O)NCc2ccc(-c3nc4ccccc4s3)cc2)cc(OC)c1OC	STAT1 activator 141.2
O=[N+]([O-])c1ccc(NC(=S)NCC(c2cccnc2)N2CCOCC2)cc1 (stereo unspecified)	none
CC1CCCC2(C1)NC(=S)N(c1ccccc1)N2 (stereo unspecified)	none
O=C(O)c1cc(-c2c[nH]c3ccccc23)nc2cc3ccccc3cc12	none (no result: STAT3 inh, STAT1 blocker, STAT3 act, STAT1 activator)
Cc1cc(-c2nc3cccnc3s2)ccc1NS(=O)(=O)c1cccs1	STAT1 activator 145.6 (no result: STAT3 inh, STAT3 act)
N#C/C(=N\Nc1ccc(F)cc1)C(=O)C1CC1	none (no result: STAT3 inh, STAT1 blocker, STAT3 act, STAT1 activator)
Nc1ccc(-c2nc3ccc(N)cc3[nH]2)cc1	none (no result: Cl transport mod)
Cc1ccc(Nc2nc(COC(=O)COc3ccc(C=O)cc3)cs2)cc1	STAT1 activator 131
Cc1sc2ncnc(N3CCC(C)CC3)c2c1C	none
O=C(CSc1ccccc1C(=O)O)NC1CCCCCC1	none (no result: STAT3 inh, STAT1 blocker, STAT3 act, STAT1 activator)
COc1ccc(OC)c2sc(NC(=O)c3ccc(Br)s3)nc12	Cl transport mod 6.1
CC(=O)N1CCN(C(=S)Nc2cc(S(=O)(=O)N3CCOCC3)ccc2Cl)CC1	none
Cc1ccc(N/N=C(\C#N)C(=N)N2CCCCCC2)cc1	STAT1 activator 136.2
COc1cc(/C=N/Nc2nc3ccccc3[nH]2)ccc1O	none
CC(C)Cn1c(Br)nc2c1c(=O)n(CCC#N)c(=O)n2C	none
CCN(CC)CCN1C(=O)c2oc3ccccc3c(=O)c2C1c1cccc(Br)c1 (stereo unspecified)	Cl transport mod 24
Cc1ccsc1C(=O)OCC(=O)N1CCc2ccccc2C1	STAT1 activator 144
COc1cc(SC)ccc1C(=O)Nc1cccc(C)n1	STAT1 activator 143.8
COc1ccc(/C=N/NC(=O)c2ccncc2)cc1CSc1nc2ccccc2s1	none
Cc1cccc(NC(=O)Nc2ccc(C)cc2Br)c1	none
CCCc1ccc(OCc2ccc(C(=O)Nc3cccc(C)n3)o2)c(OC)c1	STAT1 activator 138
Cc1cc(C(=O)Nc2ncn(Cc3ccc(F)cc3)n2)ccc1[N+](=O)[O-]	none (no result: STAT3 inh, STAT1 blocker, STAT3 act, STAT1 activator)
Brc1ccc(-c2cnc(-c3cccs3)o2)cc1	STAT1 activator 143
COc1ccc(-c2cn3cc(Br)cnc3n2)cc1	STAT1 activator 134.6
O=C(N/N=C/c1ccccn1)c1cc([N+](=O)[O-])cc([N+](=O)[O-])c1	STAT1 activator 129
CN(C)c1nnnn1-c1cccc(Oc2ncc(C(F)(F)F)cc2Cl)c1	none
CCCNC(=S)NNC(=O)c1cccs1	none
CCCOc1ccc2ccccc2c1/C=N/n1c(C)nnc1-n1nc(C)cc1C	none
COc1ccc(N2CCN(C(=O)CN(c3cccc(Br)c3)S(C)(=O)=O)CC2)cc1	none
COc1ccc(N=C2NC(=O)S/C2=C\c2ccc(N(C)C)cc2)cc1	HSV augment inconclusive, STAT1 activator 132
CCOC(=O)C/C(C)=N/NC(=O)c1cccs1	none
COC(=O)c1ccc(-c2ccc(F)cc2)nc1C	STAT1 activator 132
COc1cc(OC)c(NC(=S)NCc2ccc(F)cc2)cc1Cl	none
Cc1cc(C)n2nc(C(=O)Nc3ccc4c(c3)OCO4)cc2n1	STAT1 activator 129 (no result: Cl transport mod)
Clc1ccccc1-c1nnc(-c2cccs2)o1	STAT1 activator 143
COC(=O)C1CCN(c2ccc(C(N)=O)cc2[N+](=O)[O-])CC1	none
CCC(=O)N(C1=C(NC)C(=O)c2ccccc2C1=O)C(C)C	none
O=C(NNC(=S)NC1CCCCC1)c1ccccc1O	none
CC(NC(=O)Nc1nnc(C(F)(F)F)s1)(C(F)(F)F)C(F)(F)F	STAT3 inh 82, STAT1 blocker 62 (no result: Cl transport mod)
COC(=O)/C(C#N)=C1/C=Cc2ccccc2N1	STAT1 activator 130
CCCC1Cc2nc(Cl)c(C#N)cc2CO1 (stereo unspecified)	none (no result: STAT3 inh, STAT1 blocker, STAT3 act, STAT1 activator)
COC(=O)c1ccc(N/C=C\C(=O)c2ccc3c(c2)OCO3)cc1	none
CCOC(=O)c1cnc(Nc2nc3ccccc3o2)nc1C	STAT3 inh 96.3, STAT1 blocker 45.0
CC(=O)c1c(OC(=O)c2ccccc2Br)ccc2c(C)cc(=O)oc12	none (no result: HSV augment)
O=C(Nc1cccc(-c2nnc(-c3ccccc3)o2)c1)C1CCCCC1	STAT1 activator 141
COc1ccc2cc(C(N)=O)c(=Nc3ccc(C)cc3)oc2c1	STAT1 activator 138
O=C(Nc1ccc(SC(F)F)cc1)C1=COCCO1	STAT1 activator 133
Cn1c(SCc2ccccc2F)nnc1-c1cnccn1	STAT1 activator 137
C/C(=N\OCc1ccc(C#N)cc1)c1ccccc1	STAT1 activator 142.0
C=CCn1c(O)c(N=NC(=O)OC(C)(C)C)c2ccccc21	Cl transport mod 17
COc1ccccc1-c1ccc(Nc2ccc(C(=O)N3CCOCC3)cc2)nn1	none
Fc1ccc2nc(Nc3nc4cc5c(cc4s3)OCO5)sc2c1	none
C(/C=C/c1ccccc1)=N/N1CCN(c2ccccc2)CC1	none (no result: Cl transport mod)
Clc1ccc(Sc2cc(Cl)c(-c3ccccc3)nn2)cc1	STAT3 act 142
O=C(O)CCc1nc(-c2ccccc2)no1	none (no result: Cl transport mod)
NC(=O)c1ccc(N=Nc2c(-c3ccccc3)[nH]n(-c3ccccc3)c2=O)cc1	none
Cc1ccc(-c2ccc(C(=O)O)c(C)n2)cc1	none
O=C1CC(NCCC2=CCCCC2)C(=O)N1c1cccc(Cl)c1Cl (stereo unspecified)	none (no result: Cl transport mod)
CN(c1nc(-c2ccc(Br)cc2)cs1)C1CCS(=O)(=O)C1 (stereo unspecified)	STAT1 activator 129.7
COc1ccc(C2=CSC3=C(C(=O)c4cccc(S(=O)(=O)N(C)C)c4)CCN23)cc1	none (no result: Cl transport mod)
Nc1nc(-c2ccc3c(c2)OCCO3)cs1	none
O=C(CNC(=O)/C(=C\c1ccccc1)NC(=O)c1ccc(Br)cc1)OCc1ccccc1	Cl transport mod -5.6
Cc1c(S(=O)(=O)N2CCN(C(c3ccccc3)c3ccccc3)CC2)c(=O)n(C)c(=O)n1C	none
COc1ccc(C2SCCN2C(=S)Nc2cccc(C(F)(F)F)c2)cc1 (stereo unspecified)	none
Cc1cc(OC(=O)c2ccccc2Br)cc(=O)n1C	STAT1 blocker 39.0 (no result: Cl transport mod)
Cc1ccc(C(=O)NCC(=O)OCC(=O)/C=C2\N(C)c3ccccc3C2(C)C)cc1C	none
Cc1cccc(NC(=O)c2cc3ccccc3o2)c1	STAT1 activator 136 (no result: Cl transport mod)
O=C1C2C3C=CC(C3)C2C(=O)N1c1ccncc1 (stereo unspecified)	none (no result: Cl transport mod, HSV augment)
Clc1ccc(C2=Nc3cc(Cl)ccc3OC2)cc1	STAT1 activator 135
COc1ccc(CC(=O)Nc2ccc(-c3cn4ccccc4n3)cc2)cc1	none
